Experimental data reported in ChEMBL document CHEMBL1134778, “Amino acid phosphoramidate monoesters of 3'-azido-3'-deoxythymidine: relationship between antiviral potency and intracellular metabolism” (J Med Chem, 2001).

Columns and labels:
Homo sapiens [1] = organism: Homo sapiens; assay: Effective concentration of required to inhibit the replication of HIV-1 BY 50% in PMBCs from donor 1; assay type: functional, organism-based
CCRF-CEM [2] = assay: Concentration required to kill 50% of CEM cells; assay type: functional, cell-based; conditions: Homo sapiens
Outline: (§1)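 Uninfected PHA-stimulated PBMCs or CEM cells plated at 2.5 × 10^5 cells/well with diluted drug. Incubated 6 days at 37 °C, 10% CO2. XTT/PMS added and incubated 4 h at 37 °C. Absorbance read at 450 nm, 630 nm reference.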

Homo sapiens [3] = organism: Homo sapiens; assay: Effective concentration of required to inhibit the replication of HIV-1 BY 50% in PMBCs from donor 2; assay type: functional, organism-based
Homo sapiens [4] = organism: Homo sapiens; assay: Concentration required to kill 50% of PBMCs; assay type: functional, organism-based; outline: as §1
Homo sapiens [5] = organism: Homo sapiens; assay: Inhibition of Phosphoramidase activity with AZT L-amino acid carbamates; assay type: functional; conditions: concentration not given here
Outline: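 CEM cells (1.5 × 10^8) sonicated in 1 mL 20 mM Tris-HCl, 500 mM NaCl, pH 7.5. Whole lysate incubated 45 min at 37 °C with phosphoramidate (from 10 mM water stock) and carbamate (from 10 mM DMSO stock), then stopped with methanol. AZT-MP quantified by RP-HPLC-RIA against a no-carbamate control. Mean of two experiments.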

[6] = Inhibition of AZT-MP production by cell free extracts of CEM cells; assay type: functional, Homo sapiens, CCRF-CEM; parameters: unit not given here
Outline: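 CEM cells (1.5 × 10^8) sonicated in 1 mL 20 mM Tris-HCl, 500 mM NaCl, pH 7.5. Lysate incubated with phosphoramidate and carbamate, each added from 10 mM stock, for 45 min at 37 °C, then stopped with methanol. AZT-MP quantified by RP-HPLC-RIA against a no-carbamate control. Mean of two experiments.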

Homo sapiens [7] = organism: Homo sapiens; assay: Effective concentration required to inhibit the replication of HIV-1 by 50% in PMBCs in the presence of thymidine; assay type: functional, organism-based
Homo sapiens [8] = organism: Homo sapiens; assay: Effective concentration required to inhibit the replication of HIV-1 in activated PBMCs; assay type: functional, organism-based
Outline: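 PBMCs held 2 days either resting (no PHA, no IL-2) or with 10 μg/mL PHA, then IL-2 10 U/mL. Nonadherent cells infected with LAI/HIV-1 (5000 DPM/10^6 cells) for 3 h and washed. Plated at 2.5 × 10^5 cells/mL, compounds added in triplicate, 6 days at 37 °C. Supernatant RT activity measured; proviral gag DNA by PCR normalised to IFN-β1.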

CCRF-CEM [9] = assay: Effective concentration of required to inhibit the replication of HIV-1 BY 50% in CEM cells; assay type: functional, cell-based; conditions: Homo sapiens
Outline: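 PHA-stimulated CEM cells infected 3 h at 37 °C with LAI/HIV-1 (10 000 DPM RT activity/10^6 cells), then washed. Resuspended at 2.5 × 10^5 cells/mL in medium with 10 U/mL IL-2. Drugs in ddH2O added to duplicate or triplicate cultures. Held 6 days at 37 °C; supernatant p24 measured by ELISA.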

Homo sapiens [10] = organism: Homo sapiens; assay: Effective concentration required to inhibit the replication of HIV-1 by 50% in PMBCs in the absence of thymidine; assay type: functional, organism-based
Homo sapiens [11] = organism: Homo sapiens; assay: Effective concentration required to inhibit the replication of HIV-1 with 2 hr pretreatment of activated PBMCs; assay type: functional, organism-based
Outline: (§2)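 Uninfected PHA-stimulated PBMCs (2.5 × 10^5 cells/mL) given compound in ddH2O in triplicate for 2 h at 37 °C, then LAI/HIV-1 (5000 DPM/10^6 cells) added. In parallel cultures, cells were infected 3 h first and then treated. After 6 days at 37 °C, supernatant RT activity measured.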

U1 = assay: Antiviral activity was determined in chronically infected U1 cell line with HIV-1; assay type: functional, cell-based; conditions: Homo sapiens
Outline: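 HIV-1 chronically infected U1 cells (1.5 × 10^5 cells/well) in RPMI 1640 with 10% FBS and 10 ng/mL TNF-α. Compound in ddH2O added to duplicate cultures. Incubated 48 h at 37 °C, 5% CO2. Supernatant p24gag measured by ELISA; XTT assay run on the remaining culture.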

Homo sapiens [12] = organism: Homo sapiens; assay: Effective concentration required to inhibit the replication of HIV-1 with no pretreatment of activated PBMCs; assay type: functional, organism-based; outline: as §2
[13] = test system: Human immunodeficiency virus 1; assay: Concentration required to inhibit the production of proviral DNA in unactivated PBMCs
Homo sapiens [14] = organism: Homo sapiens; assay: (§3) Intracellular of AZT-TP concentrations in LAI/HIV-1 infected PMBCs was determined at a conc of 10 uM); assay type: functional, organism-based
Outline: (§4)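 PHA-stimulated, LAI/HIV-1-infected PBMCs (donor 2) at 10^6 cells/mL, triplicate, given 10 µM compound ± 50 µM thymidine for 18 h at 37 °C. Cells washed, extracted in 60% methanol overnight at −20 °C, dried and reconstituted. AZT-TP quantified by inhibition of recombinant HIV-1 RT (poly(rA)-oligo(dT), 3H-TTP, 2 h at 37 °C) relative to AZT-TP standards; pmol/10^6 cells.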

[15] = test system: Human immunodeficiency virus 1; assay: Concentration required to inhibit HIV-1 replication by 50% in activated PBMCs
Homo sapiens [16] = organism: Homo sapiens; assay: as §3; assay type: functional, organism-based; outline: as §4; remark: listed apart in the source

## COC(=O)[C@H](CC(C)C)NP(=O)(O)OC[C@H]1O[C@@H](n2cc(C)c(=O)[nH]c2=O)C[C@@H]1N=[N+]=[N-]
Homo sapiens [1]
  EC50: 1300 nM
CCRF-CEM [2]
  IC50: > 100000 nM
Homo sapiens [3]
  EC50: 1000 nM
Homo sapiens [4]
  IC50: > 100000 nM

## COC(=O)[C@@H](Cc1c[nH]c2ccccc12)NP(=O)(O)OC[C@H]1O[C@@H](n2cc(C)c(=O)[nH]c2=O)C[C@@H]1N=[N+]=[N-]
Homo sapiens [1]
  EC50: 1000 nM
CCRF-CEM [2]
  IC50: > 100000 nM
Homo sapiens [3]
  EC50: 1000 nM
Homo sapiens [4]
  IC50: > 100000 nM

## COC(=O)[C@@H](Cc1c[nH]c2ccccc12)NP(=O)(O)OC[C@H]1O[C@@H](n2cc(C)c(=O)[nH]c2=O)C[C@@H]1N=[N+]=[N-].COC(=O)[C@H](Cc1c[nH]c2ccccc12)NC(=O)OC[C@H]1O[C@@H](n2cc(C)c(=O)[nH]c2=O)C[C@@H]1N=[N+]=[N-] [listing 1 of 2 here]
Homo sapiens [5]
  inhibition: 60%

## COC(=O)[C@@H](Cc1ccccc1)NP(=O)(O)OC[C@H]1O[C@@H](n2cc(C)c(=O)[nH]c2=O)C[C@@H]1N=[N+]=[N-]
Homo sapiens [1]
  EC50: 89 nM
CCRF-CEM [2]
  IC50: > 100000 nM
Homo sapiens [3]
  EC50: 80 nM
Homo sapiens [4]
  IC50: > 100000 nM

## COC(=O)[C@H](Cc1ccccc1)NC(=O)OC[C@H]1O[C@@H](n2cc(C)c(=O)[nH]c2=O)C[C@@H]1N=[N+]=[N-].COC(=O)[C@H](Cc1ccccc1)NP(=O)(O)OC[C@H]1O[C@@H](n2cc(C)c(=O)[nH]c2=O)C[C@@H]1N=[N+]=[N-]
[6]
  Activity: 0.03

## COC(=O)[C@H](Cc1ccccc1)NP(=O)(O)OC[C@H]1O[C@@H](n2cc(C)c(=O)[nH]c2=O)C[C@@H]1N=[N+]=[N-]
[6]
  Activity: 6.3
Homo sapiens [1]
  EC50: 30000 nM
Homo sapiens [7]
  EC50: > 100000 nM
CCRF-CEM [2]
  IC50: > 100000 nM
Homo sapiens [3]
  EC50: 15000 nM
Homo sapiens [8]
  EC50: > 100000 nM
CCRF-CEM [9]
  EC50: < 1 nM
Homo sapiens [10]
  EC50: 15000 nM
Homo sapiens [11]
  EC50: 1000 nM
U1
  EC50: 25000 nM
Homo sapiens [4]
  IC50: > 100000 nM
Homo sapiens [12]
  EC50: 15000 nM
[13]
  IC100: >100 µM

## CNC(=O)[C@@H](Cc1c[nH]c2ccccc12)NP(=O)(O)OC[C@H]1O[C@@H](n2cc(C)c(=O)[nH]c2=O)C[C@@H]1N=[N+]=[N-]
Homo sapiens [1]
  EC50: 400 nM
CCRF-CEM [2]
  IC50: > 100000 nM
Homo sapiens [3]
  EC50: 180 nM
Homo sapiens [4]
  IC50: > 100000 nM

## COC(=O)[C@@H](Cc1c[nH]c2ccccc12)NP(=O)(O)OC[C@H]1O[C@@H](n2cc(C)c(=O)[nH]c2=O)C[C@@H]1N=[N+]=[N-].COC(=O)[C@H](Cc1c[nH]c2ccccc12)NC(=O)OC[C@H]1O[C@@H](n2cc(C)c(=O)[nH]c2=O)C[C@@H]1N=[N+]=[N-] [listing 2 of 2 here]
[6]
  Activity: 2.56

## Cc1cn([C@H]2C[C@H](N=[N+]=[N-])[C@@H](CO)O2)c(=O)[nH]c1=O [ZIDOVUDINE]
Homo sapiens [1]
  EC50: 6 nM
Homo sapiens [7]
  EC50: 300 nM
Homo sapiens [14]
  Concentration (pM (10e6*cells)-1): 0.69
Homo sapiens [3]
  EC50: 7 nM
CCRF-CEM [9]
  EC50: < 1 nM
Homo sapiens [10]
  EC50: 7 nM
Homo sapiens [11]
  EC50: 15 nM
[15]
  EC50: 10 nM
U1
  EC50: 25000 nM
Homo sapiens [4]
  IC50: > 100000 nM
Homo sapiens [12]
  EC50: 10 nM
Homo sapiens [16]
  Concentration (pM (10e6*cells)-1): 1.37
[13]
  IC100: 0.01 µM
